From ChEMBL document CHEMBL1133857, “Beta 3 agonists. Part 1: evolution from inception to BMS-194449” (Bioorg Med Chem Lett, 2001)
pKi: −log10 of the molar value.

Legend:
[1] = target: Beta-2 adrenergic receptor and beta-3 adrenergic receptor (Homo sapiens) (UniProt P07550+P13945); assay: Selectivity as the ratio of Ki of beta-2 adrenergic receptor to the Ki of beta-3 adrenergic receptor.; format: protein assay
Outline: (§1)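 Ki at human β1, β2 and β3 adrenergic receptors measured by binding to membranes prepared from CHO cells transfected with each human receptor. Selectivity is expressed as the ratio of β1 or β2 Ki to β3 Ki.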

[2] = target: T1, Beta-3 adrenergic receptor (Homo sapiens, UniProt P13945); assay: Binding affinity against CHO cells transfected with human beta-3 adrenergic receptor in the presence of [125I]iodocyanopindolol; format: cell-based; outline: as §1
Target sequence in this assay (P13945 whole entry): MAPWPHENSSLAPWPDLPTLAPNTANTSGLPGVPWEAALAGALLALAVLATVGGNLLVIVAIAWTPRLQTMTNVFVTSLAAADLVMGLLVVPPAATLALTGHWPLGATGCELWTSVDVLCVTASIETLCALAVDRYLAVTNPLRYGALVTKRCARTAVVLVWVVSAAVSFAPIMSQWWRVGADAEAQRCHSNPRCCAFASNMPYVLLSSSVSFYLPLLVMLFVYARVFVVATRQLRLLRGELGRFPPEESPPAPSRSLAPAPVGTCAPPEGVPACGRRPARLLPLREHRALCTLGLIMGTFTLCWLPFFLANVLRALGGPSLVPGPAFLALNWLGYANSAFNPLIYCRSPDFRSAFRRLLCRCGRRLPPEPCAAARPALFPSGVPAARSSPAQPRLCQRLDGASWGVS

[3] = target: T1, Beta-3 adrenergic receptor; assay: Human beta-3 adrenergic receptor agonist activity by measurement of cAMP accumulation levels in CHO membranes expressing human beta-3 receptor.; format: functional, cell membranes
Outline: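 β3 intrinsic activity (% activation) measured in membranes from CHO cells transfected with human β3 adrenergic receptor.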
Target sequence in this assay (P13945 whole entry, looked up): as the sequence (P13945 whole entry) above

[4] = target: Adrenergic receptor beta; ADRB1 & ADRB3 (Homo sapiens) (UniProt P08588+P13945); assay: Selectivity measured as the ratio of Ki of Beta-1 Adrenergic receptor to the Ki of Beta-3 Adrenergic receptor; format: protein assay; outline: as §1
Adrenergic receptor beta; ADRB1 & ADRB3 (Homo sapiens), sequence (P08588 whole entry, looked up): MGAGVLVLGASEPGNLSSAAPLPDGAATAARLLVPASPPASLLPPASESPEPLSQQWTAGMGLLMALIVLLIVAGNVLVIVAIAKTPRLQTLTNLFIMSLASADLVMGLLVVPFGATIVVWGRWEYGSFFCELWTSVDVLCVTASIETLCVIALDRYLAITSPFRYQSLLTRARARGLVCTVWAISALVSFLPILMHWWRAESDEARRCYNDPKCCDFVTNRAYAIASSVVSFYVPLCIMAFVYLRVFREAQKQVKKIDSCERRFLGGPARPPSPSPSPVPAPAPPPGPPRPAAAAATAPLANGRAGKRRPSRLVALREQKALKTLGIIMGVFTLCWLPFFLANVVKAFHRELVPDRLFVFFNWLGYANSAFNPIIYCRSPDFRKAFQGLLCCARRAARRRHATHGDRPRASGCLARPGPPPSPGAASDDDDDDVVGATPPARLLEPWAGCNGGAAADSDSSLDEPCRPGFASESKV
Adrenergic receptor beta; ADRB1 & ADRB3 (Homo sapiens), sequence (P13945 whole entry, looked up): as the sequence (P13945 whole entry) above

Cavia porcellus = species on record: Cavia porcellus; assay: Intrinsic activity as the acceleration in contraction of spontaneously beating guinea pig atria relative to that induced by isoproterenol; format: functional
[5] = Response of African green monkeys to lipolysis upon iv injection of compound; format: functional; settings: Cercopithecidae
Outline: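 Agonist given iv to ketamine-anesthetized African green monkeys. Lipolysis is read as the rise in non-esterified fatty acids, and the ED50 is given in mg/kg. β3 mediation is checked by co-administration with propranolol 0.1 mg/kg.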

[6] = Response of African green monkeys to iv injection measured as beta-1 margin before onset of tachycardia; format: functional, Cercopithecidae
Outline: (§2)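 Agonist given iv to ketamine-anesthetized African green monkeys. A β1 event is the onset of tachycardia, and a β2 event is a decrease in serum K+. Margin = dose producing statistically significant onset of the β1 or β2 event ÷ ED50 for lipolysis.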

[7] = Response of African green monkeys to iv injection measured as beta-2 margin before decrease of serum K; format: functional, Cercopithecidae; outline: as §2

| Structure (SMILES) | Selectivity [1] | pKi [2] | Intrinsic activity [3] | Selectivity [4] | Intrinsic activity (Cavia porcellus) | ED50 [5] | Ratio of dose [6] | Ratio of dose [7] |
| --- | --- | --- | --- | --- | --- | --- | --- | --- |
| COc1ccc(C(C)(NC[C@H](O)c2ccc(O)c(NS(C)(=O)=O)c2)c2ccc(OC)cc2)cc1 | 8 | 7.70 | 79% | 3 | 79% | – | – | – |
| CS(=O)(=O)Nc1cc(C(O)CNC(Cc2ccccc2)c2ccc(Cl)c(Cl)c2)ccc1O (stereo unspecified) | 1 | 6.38 | 97% | 9 | – | – | – | – |
| CS(=O)(=O)Nc1cc(C(O)CNC(CCCCCO)Cc2ccccc2)ccc1O (stereo unspecified) | 0.5 | 6.32 | 72% | 10 | – | – | – | – |
| C[C@H](Cc1ccc(OCC(=O)O)cc1)NC[C@H](O)c1cccc(Cl)c1 | – | – | 67% | – | – | – | – | – |
| COCc1ccc(C(NC[C@H](O)c2ccc(O)c(NS(C)(=O)=O)c2)c2ccc(COC)cc2)cc1 | 13 | 6.01 | 78% | 46 | – | – | – | – |
| CS(=O)(=O)Nc1cc(C(O)CNC(Cc2ccccc2)c2ccccc2)ccc1O (stereo unspecified) | 3 | – | – | 15 | – | – | – | – |
| COc1ccc([C@H](Cc2ccccc2)NC[C@H](O)c2ccc(O)c(NS(C)(=O)=O)c2)cc1OC | 6 | 6.49 | 93% | 63 | – | – | – | – |
| CCc1ccc(C(Cc2ccccc2)NCC(O)c2ccc(O)c(NS(C)(=O)=O)c2)cc1CC (stereo unspecified) | 0.5 | 6.28 | 91% | 6 | – | – | – | – |
| CS(=O)(=O)Nc1cc(C(O)CNC(Cc2ccccc2)Cc2ccccc2)ccc1O (stereo unspecified) | 0.3 | 5.82 | – | 6 | – | – | – | – |
| COc1ccc([C@@H](Cc2ccccc2)NC[C@H](O)c2ccc(O)c(NS(C)(=O)=O)c2)cc1OC | 6 | 7.96 | 112% | 63 | – | 0.03 mg/kg | <3 | 3 |
| CC(C)NCC(O)c1ccc(O)c(NS(C)(=O)=O)c1 (stereo unspecified) [SOTERENOL] | 0.6 | 5.39 | 109% | 2 | – | – | – | – |
| CNC(=O)CCCCC(Cc1ccccc1)NCC(O)c1ccc(O)c(NS(C)(=O)=O)c1 (stereo unspecified) | 0.5 | 5.80 | 104% | 7 | – | – | – | – |
| CS(=O)(=O)Nc1cc(C(O)CN)ccc1O (stereo unspecified) | 0.1 | 4.77 | 93% | 0.6 | – | – | – | – |
| CCC(C)(C)NCC(O)c1ccc(O)c(NS(C)(=O)=O)c1 (stereo unspecified) | 0.03 | 5.43 | 125% | 0.3 | – | – | – | – |
| COc1ccc(C(Cc2ccccc2)NCC(O)c2ccc(O)c(NS(C)(=O)=O)c2)c(OC)c1 (stereo unspecified) | 3 | 7.15 | 102% | 37 | – | – | – | – |
| COC(=O)COc1ccc(CCNCC(O)c2ccc(O)c(NS(C)(=O)=O)c2)cc1 (stereo unspecified) | 0.01 | 5.48 | 79% | 0.7 | – | – | – | – |
| COc1ccc(C(NC[C@H](O)c2ccc(O)c(NS(C)(=O)=O)c2)(C(N)=O)c2ccc(OC)cc2)cc1 | 10 | 6.66 | 106% | 3 | – | – | – | – |
| CC(NC[C@H](O)c1ccc(O)c(NS(C)(=O)=O)c1)(c1ccc(OC(F)F)cc1)c1ccc(OC(F)F)cc1 | 2 | 7.09 | 94% | 2 | – | – | – | – |
| COc1ccc(C(Cc2ccccc2)NCC(O)c2ccc(O)c(NS(C)(=O)=O)c2)cc1OC (stereo unspecified) | 8 | 7.48 | 105% | 69 | – | – | – | – |

| Structure (SMILES) | Selectivity [1] | pKi [2] | Intrinsic activity [3] | Selectivity [4] | Intrinsic activity (Cavia porcellus) | ED50 [5] | Ratio of dose [6] | Ratio of dose [7] |
| --- | --- | --- | --- | --- | --- | --- | --- | --- |
| COc1ccc(CNCC(O)c2ccc(O)c(NS(C)(=O)=O)c2)cc1 (stereo unspecified) | 2 | 5.81 | 95% | 22 | – | – | – | – |
| CS(=O)(=O)Nc1cc(C(O)CNC(Cc2ccccc2)C2CCCCC2)ccc1O (stereo unspecified) | 0.7 | 5.37 | 80% | 7 | – | – | – | – |
| CCCCCC(Cc1ccccc1)NCC(O)c1ccc(O)c(NS(C)(=O)=O)c1 (stereo unspecified) | 0.5 | 6.49 | 77% | 8 | – | – | – | – |
| COc1ccc(C(Cc2ccccc2)NCC(O)c2ccc(O)c(NS(C)(=O)=O)c2)cc1 (stereo unspecified) | – | – | 99% | – | – | – | – | – |
| CS(=O)(=O)Nc1cc([C@@H](O)CNC(c2ccc(F)cc2)c2ccc(F)cc2)ccc1O | 2 | 5.55 | 70% | 3 | 48% | – | – | – |
| CS(=O)(=O)Nc1cc(C(O)CNC23CC4CC(CC(C4)C2)C3)ccc1O (stereo unspecified) | 0.04 | 4.96 | 110% | 15 | – | – | – | – |
| COc1ccc(C(NC[C@H](O)c2ccc(O)c(NS(C)(=O)=O)c2)c2ccc(OC)cc2)cc1 | – | – | 100% | – | 85% | – | – | – |
| CS(=O)(=O)Nc1cc([C@@H](O)CNC(c2ccccc2)c2ccccc2)ccc1O | 5 | 5.24 | 44% | 5 | – | – | – | – |
| CN(C)C(=O)c1ccc(C(NC[C@H](O)c2ccc(O)c(NS(C)(=O)=O)c2)c2ccc(C(=O)N(C)C)cc2)cc1 | – | – | 43% | – | – | – | – | – |
| CS(=O)(=O)Nc1cc(C(O)CNCc2ccccc2)ccc1O (stereo unspecified) | 0.25 | 4.90 | – | 2 | – | – | – | – |
| COc1cccc(C(Cc2ccccc2)NCC(O)c2ccc(O)c(NS(C)(=O)=O)c2)c1 (stereo unspecified) | 2 | 6.64 | 99% | 16 | – | – | – | – |
| COC(=O)CCCCC(Cc1ccccc1)NCC(O)c1ccc(O)c(NS(C)(=O)=O)c1 (stereo unspecified) | 5 | 6.24 | 89% | 26 | – | – | – | – |
| CS(=O)(=O)Nc1cc(C(O)CNC(CCCCC(=O)O)Cc2ccccc2)ccc1O (stereo unspecified) | 0.3 | 4.06 | 57% | 1 | – | – | – | – |
| COc1ccc(CCNCC(O)c2ccc(O)c(NS(C)(=O)=O)c2)cc1 (stereo unspecified) | 0.3 | 6.32 | 93% | 4 | – | – | – | – |
| CS(=O)(=O)Nc1cc(C(O)CNCCc2ccccc2)ccc1O (stereo unspecified) | 0.07 | 5.96 | 91% | 2 | – | – | – | – |
| CS(=O)(=O)Nc1cc([C@@H](O)CNC(c2ccc(OC(F)F)cc2)c2ccc(OC(F)F)cc2)ccc1O | 7 | 6.80 | 77% | 8 | 24% | 0.08 mg/kg | >6 | >60 |
| Cc1ccc(C(Cc2ccccc2)NCC(O)c2ccc(O)c(NS(C)(=O)=O)c2)cc1C (stereo unspecified) | 3 | 6.88 | 79% | 43 | – | – | – | – |
| COc1ccc(CCNCC(O)c2ccc(O)c(NS(C)(=O)=O)c2)cc1OC (stereo unspecified) | 1 | 6.26 | 110% | 4 | – | – | – | – |
| CS(=O)(=O)Nc1cc(C(O)CNCCc2ccc(OCC(=O)O)cc2)ccc1O (stereo unspecified) | 0.06 | 4.31 | 77% | 2 | – | – | – | – |
